# Results gathered from unrelated publications.
# Lines come from different studies, so protocols differ.
# Tspo: Translocator protein (Tspo, Rattus norvegicus, UniProt P16257)
# Melanocortin receptor 4: Melanocortin receptor 4 (Mus musculus, UniProt P56450)
# GLP2R: Glucagon-like peptide 2 receptor (GLP2R, Homo sapiens, UniProt O95838)
# LDHA: L-lactate dehydrogenase A chain (LDHA, Homo sapiens, UniProt P00338)
SMILES,target,assay,endpoint,result
O=C(Nc1ccncc1)c1cn(Cc2ccc(Cl)c(Cl)c2)c(=O)c2cnn(C3CCNCC3)c12,"Fascin (FSCN1, Homo sapiens, UniProt Q16658)","binding, ITC",Kd,45 nM
CNc1nc(C#Cc2ccccc2)nc2c1ncn2[C@H]1[C@H](O)[C@H](O)[C@@H]2C[C@@H]21,Tspo,"ligand displacement, radioligand",Ki,> 10 µM
N=C(N)NCCC[C@H](NC(=O)[C@H](CC(=O)O)NC(=O)[C@H](Cc1c[nH]c2ccccc12)NC(=O)[C@H](CCCNC(=N)N)NC(=O)[C@H](Cc1ccccc1)NC(=O)[C@@H](N)Cc1c[nH]cn1)C(=O)N[C@@H](Cc1ccccc1)C(=O)NCC(=O)O,Melanocortin receptor 4,"reporter gene, agonist",EC50,8.38 µM
CC/C=C\C/C=C\C/C=C\C/C=C\C/C=C\CCCC(=O)O,"Peroxisome proliferator-activated receptor delta (PPARD, Homo sapiens, UniProt Q03181)","reporter gene, agonist, luciferase",EC50,90.5 µM
CC[C@H](C)[C@H](NC(=O)[C@H](CO)NC(=O)[C@H](Cc1ccc(O)cc1)NC(=O)[C@H](CC(=O)O)NC(=O)[C@H](CO)NC(=O)[C@@H](NC(=O)[C@H](Cc1ccccc1)NC(=O)[C@@H](NC(=O)CNC(=O)[C@H](CCC(=O)O)NC(=O)[C@H](C)NC(=O)[C@@H](N)Cc1ccc(O)cc1)[C@@H](C)O)[C@@H](C)CC)C(=O)N[C@@H](C)C(=O)N[C@@H](CCSC)C(=O)N[C@@H](CC(=O)O)C(=O)N[C@@H](CCCCN)C(=O)N[C@H](C(=O)N[C@@H](Cc1c[nH]cn1)C(=O)N[C@@H](CCC(N)=O)C(=O)N[C@@H](CCC(N)=O)C(=O)N[C@@H](CC(=O)O)C(=O)N[C@@H](Cc1ccccc1)C(=O)N[C@H](C(=O)N[C@@H](CC(N)=O)C(=O)N[C@@H](Cc1c[nH]c2ccccc12)C(=O)N[C@@H](CC(C)C)C(=O)N[C@@H](CC(C)C)C(=O)N[C@@H](C)C(=O)N[C@@H](CCC(N)=O)C(=O)N[C@@H](CCCCN)C(=O)NCC(=O)N[C@@H](CCCCN)C(=O)N[C@@H](CCCCN)C(=O)N[C@@H](CC(N)=O)C(=O)N[C@@H](CC(=O)O)C(=O)N[C@@H](Cc1c[nH]c2ccccc12)C(=O)N[C@@H](CCCCN)C(=O)N[C@@H](Cc1c[nH]cn1)C(=O)N[C@@H](CC(N)=O)C(=O)N[C@H](C(=O)N[C@H](C(=O)N[C@@H](CCC(N)=O)C(=O)O)[C@@H](C)O)[C@@H](C)CC)C(C)C)[C@@H](C)CC,GLP2R,"reporter gene, agonist, luciferase",EC50,> 1 µM
O=C(O)CC(=O)C(=O)O,LDHA,"binding, fluorescence",Kd,642000 nM
CNC(=O)[C@@]12C[C@@H]1[C@@H](n1cnc3c(NC)nc(C#Cc4ccccc4)nc31)[C@H](O)[C@@H]2O,Tspo,"ligand displacement, radioligand",Ki,> 10 µM
CSCC[C@H](NC(=O)[C@@H](NC(=O)[C@@H](N)Cc1ccc(O)cc1)C(C)C)C(=O)NCC(=O)N[C@@H](Cc1c[nH]cn1)C(=O)N[C@@H](Cc1ccccc1)C(=O)O,Melanocortin receptor 4,"reporter gene, agonist",EC50,> 100 µM
CC[C@H](C)[C@H](NC(=O)[C@H](CC(=O)O)NC(=O)[C@H](CO)NC(=O)[C@@H](NC(=O)[C@H](Cc1ccccc1)NC(=O)[C@@H](NC(=O)CNC(=O)[C@H](CC(=O)O)NC(=O)[C@H](C)NC(=O)[C@@H](N)Cc1c[nH]cn1)[C@@H](C)O)[C@@H](C)O)C(=O)N[C@@H](CC(N)=O)C(=O)N[C@@H](CCCCN)C(=O)N[C@H](C(=O)N[C@@H](CC(C)C)C(=O)N[C@@H](CC(=O)O)C(=O)N[C@@H](CC(=O)O)C(=O)N[C@@H](CCSC)C(=O)N[C@@H](C)C(=O)N[C@@H](C)C(=O)N[C@@H](CCCCN)C(=O)N[C@@H](CCC(=O)O)C(=O)N[C@@H](Cc1ccccc1)C(=O)N[C@@H](CC(C)C)C(=O)N[C@@H](CCCCN)C(=O)N[C@@H](Cc1c[nH]c2ccccc12)C(=O)N[C@@H](CC(C)C)C(=O)N[C@H](C(=O)N[C@@H](CC(N)=O)C(=O)N[C@H](C(=O)N[C@@H](CCCCN)C(=O)N[C@H](C(=O)N[C@H](C(=O)N[C@@H](CCC(N)=O)C(=O)O)[C@@H](C)O)C(C)C)[C@@H](C)O)[C@@H](C)CC)[C@@H](C)CC,GLP2R,"reporter gene, agonist, luciferase",EC50,0.033 µM
O=C(OC[C@H]1O[C@@H](OC(=O)c2cc(O)c(O)c(OC(=O)c3cc(O)c(O)c(O)c3)c2)[C@H](OC(=O)c2cc(O)c(O)c(OC(=O)c3cc(O)c(O)c(O)c3)c2)[C@@H](OC(=O)c2cc(O)c(O)c(OC(=O)c3cc(O)c(O)c(O)c3)c2)[C@@H]1OC(=O)c1cc(O)c(O)c(OC(=O)c2cc(O)c(O)c(O)c2)c1)c1cc(O)c(O)c(OC(=O)c2cc(O)c(O)c(O)c2)c1,"Replicase polyprotein 1ab, main protease (rep, Severe acute respiratory syndrome coronavirus 2, UniProt P0DTD1)","binding, SPR",Kd,1100 nM
CCOC(=O)[C@@]12C[C@@H]1[C@@H](n1ccc3c(NC4CC4)nc(C#Cc4ccccc4)nc31)[C@H](O)[C@@H]2O,Tspo,"ligand displacement, radioligand",Ki,> 10 µM
CSCC[C@H](NC(=O)[C@@H](NC(=O)[C@@H](N)Cc1ccc(O)cc1)C(C)C)C(=O)NCC(=O)N[C@@H](Cc1c[nH]cn1)C(=O)N[C@@H](Cc1ccccc1)C(=O)N[C@@H](CCCNC(=N)N)C(=O)N[C@@H](Cc1c[nH]c2ccccc12)C(=O)N[C@@H](CC(=O)O)C(=O)N[C@@H](CCCNC(=N)N)C(=O)O,Melanocortin receptor 4,"reporter gene, agonist",EC50,0.66 µM
CCOC(=O)[C@@]12C[C@@H]1[C@@H](n1ccc3c(NC)nc(I)nc31)[C@H](O)[C@@H]2O,Tspo,"ligand displacement, radioligand",Ki,> 10 µM
N=C(N)NCCC[C@H](NC(=O)[C@@H](N)CC(=O)O)C(=O)N[C@@H](Cc1ccccc1)C(=O)O,Melanocortin receptor 4,"reporter gene, agonist",EC50,> 100 µM
Cc1nc2ccc(NC(=O)CCNC(=O)CCCc3ccc(CC(C(=O)O)C(=O)O)cc3)cc2s1,LDHA,"binding, SPR",Kd,58 nM
